Experimental data taken from ChEMBL document CHEMBL5236549, “Discovery of 2-Sulfinyl-Diazabicyclooctane Derivatives, Potential Oral β-Lactamase Inhibitors for Infections Caused by Serine β-Lactamase-Producing Enterobacterales” (J Med Chem, 2021).
In brackets after ≈: the same amount, converted by molar mass.

How the values were obtained:
[1] = Inhibition of bacterial beta-lactamase KPC-2 using nitrocefin as substrate incubated for 20 mins; parameters: species or system Bacteria
Procedure, shortened: (§1)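 Nitrocefin hydrolysis read by absorbance. Enzyme titrated to give about 0.2 absorbance change over the no-enzyme control. Enzyme added to nitrocefin (final 50 μg/mL) plus inhibitor, no preincubation, read after 20 min at 35 °C. IC50 is 50% reduction of hydrolysis. N = 1.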

[2] = Inhibition of bacterial beta-lactamase CMY-2 using nitrocefin as substrate incubated for 20 mins; parameters: species or system Bacteria; procedure, shortened: as §1
[3] = Inhibition of bacterial beta-lactamase OXA-48 using nitrocefin as substrate incubated for 20 mins; parameters: species or system Bacteria; procedure, shortened: as §1
[4] = tested on: Escherichia coli; assay: Antibacterial activity against Escherichia coli ATCC SR34100 assessed as reduction in bacterial growth by measuring minimum […] concentration incubated for 16 to 24 hrs by CLSI based two-fold serial dilution method; type: functional; conditions: time 16-24 hrs
Procedure, shortened: (§2)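 MPC₁ by broth microdilution: twofold serial dilutions of inhibitor in cation-adjusted Mueller Hinton broth containing ceftibuten at 1 μg/mL. Inoculum about 5 × 10⁴ cfu/well final, set from OD625. Incubation at 35 °C for 16−20 h. […] N = 1.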

[5] = tested on: Escherichia coli; assay: Antibacterial activity against Escherichia coli ATCC SR09613 assessed as reduction in bacterial growth by measuring minimum […] concentration incubated for 16 to 24 hrs by CLSI based two-fold serial dilution method; type: functional; conditions: time 16-24 hrs; procedure, shortened: as §2
[6] = tested on: Klebsiella pneumoniae; assay: Antibacterial activity against Klebsiella pneumoniae ATCC SR201218 assessed as reduction in bacterial growth by measuring minimum […] concentration incubated for 16 to 24 hrs by CLSI based two-fold serial dilution method; type: functional; conditions: time 16-24 hrs; procedure, shortened: as §2
[7] = tested on: Enterobacter cloacae; assay: Antibacterial activity against Enterobacter cloacae SR200030 assessed as inhibition of bacterial growth incubated for 16 to 24 hrs by CLSI based two-fold serial dilution method; type: functional; conditions: time 16-24 hrs
Procedure, shortened: (§3)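 CLSI broth microdilution in cation-adjusted Mueller Hinton broth, twofold serial dilutions, about 5 × 10⁴ cfu/well from OD625, 35 °C for 16−20 h. MIC is the lowest concentration with no visible growth.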

[8] = tested on: Klebsiella pneumoniae; assay: Antibacterial activity against Klebsiella pneumoniae SR100758 assessed as inhibition of bacterial growth incubated for 16 to 24 hrs by CLSI based two-fold serial dilution method; type: functional; conditions: time 16-24 hrs; procedure, shortened: as §3
[9] = tested on: Klebsiella pneumoniae; assay: Antibacterial activity against Klebsiella pneumoniae SR200263 assessed as inhibition of bacterial growth incubated for 16 to 24 hrs by CLSI based two-fold serial dilution method; type: functional; conditions: time 16-24 hrs; procedure, shortened: as §3
[10] = tested on: Klebsiella pneumoniae; assay: Antibacterial activity against Klebsiella pneumoniae SR200487 assessed as inhibition of bacterial growth incubated for 16 to 24 hrs by CLSI based two-fold serial dilution method; type: functional; conditions: time 16-24 hrs; procedure, shortened: as §3
[11] = tested on: Enterobacter cloacae; assay: Antibacterial activity against Enterobacter cloacae SR200030 assessed as reduction in bacterial growth by measuring minimum […] concentration incubated for 16 to 24 hrs by CLSI based two-fold serial dilution method; type: functional; conditions: time 16-24 hrs
Procedure, shortened: (§4)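 Inhibitor twofold serially diluted in cation-adjusted Mueller Hinton broth containing ceftibuten 1 μg/mL. About 5 × 10⁴ cfu/well, 35 °C for 16−20 h. […] N = 1.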

[12] = tested on: Klebsiella pneumoniae; assay: Antibacterial activity against Klebsiella pneumoniae SR100758 assessed as reduction in bacterial growth by measuring minimum […] concentration incubated for 16 to 24 hrs by CLSI based two-fold serial dilution method; type: functional; conditions: time 16-24 hrs; procedure, shortened: as §4
[13] = tested on: Klebsiella pneumoniae; assay: Antibacterial activity against Klebsiella pneumoniae SR201325 assessed as reduction in bacterial growth by measuring minimum […] concentration incubated for 16 to 24 hrs by CLSI based two-fold serial dilution method; type: functional; conditions: time 16-24 hrs; procedure, shortened: as §4
[14] = tested on: Enterobacter cloacae; assay: Antibacterial activity against Enterobacter cloacae SR36276 assessed as inhibition of bacterial growth incubated for 16 to 20 hrs by CLSI based two-fold serial dilution method
[15] = tested on: Escherichia coli; assay: Antibacterial activity against Escherichia coli ATCC SR34100 assessed as inhibition of bacterial growth incubated for 16 to 20 hrs by CLSI based two-fold serial dilution method
[16] = tested on: Escherichia coli; assay: Antibacterial activity against Escherichia coli ATCC SR09613 assessed as inhibition of bacterial growth incubated for 16 to 20 hrs by CLSI based two-fold serial dilution method
[17] = tested on: Enterobacter cloacae; assay: Antibacterial activity against Enterobacter cloacae SR100108 assessed as inhibition of bacterial growth incubated for 16 to 20 hrs by CLSI based two-fold serial dilution method
[18] = tested on: Klebsiella pneumoniae; assay: Antibacterial activity against Klebsiella pneumoniae SR09635 assessed as inhibition of bacterial growth incubated for 16 to 20 hrs by CLSI based two-fold serial dilution method
[19] = tested on: Klebsiella pneumoniae; assay: Antibacterial activity against Klebsiella pneumoniae SR09603 assessed as inhibition of bacterial growth incubated for 16 to 20 hrs by CLSI based two-fold serial dilution method
[20] = tested on: Klebsiella pneumoniae; assay: Antibacterial activity against Klebsiella pneumoniae SR201325 assessed as inhibition of bacterial growth incubated for 16 to 20 hrs by CLSI based two-fold serial dilution method
[21] = tested on: Klebsiella pneumoniae; assay: Antibacterial activity against Klebsiella pneumoniae ATCC BAA1705 assessed as inhibition of bacterial growth incubated for 16 to 20 hrs by CLSI based two-fold serial dilution method
[22] = tested on: Klebsiella pneumoniae; assay: Antibacterial activity against Klebsiella pneumoniae ATCC SR201218 assessed as inhibition of bacterial growth incubated for 16 to 20 hrs by CLSI based two-fold serial dilution method
[23] = tested on: Enterobacter cloacae; assay: Antibacterial activity against Enterobacter cloacae SR36276 assessed as reduction in bacterial growth by measuring minimum […] concentration incubated for 16 to 20 hrs by CLSI based two-fold serial dilution method; conditions: time 16-20 hrs
[24] = tested on: Enterobacter cloacae; assay: Antibacterial activity against Enterobacter cloacae SR100108 assessed as reduction in bacterial growth by measuring minimum […] concentration incubated for 16 to 20 hrs by CLSI based two-fold serial dilution method; conditions: time 16-20 hrs
[25] = tested on: Klebsiella pneumoniae; assay: Antibacterial activity against Klebsiella pneumoniae SR09635 assessed as reduction in bacterial growth by measuring minimum […] concentration incubated for 16 to 20 hrs by CLSI based two-fold serial dilution method; conditions: time 16-20 hrs
[26] = tested on: Klebsiella pneumoniae; assay: Antibacterial activity against Klebsiella pneumoniae SR09603 assessed as reduction in bacterial growth by measuring minimum […] concentration incubated for 16 to 20 hrs by CLSI based two-fold serial dilution method; conditions: time 16-20 hrs
[27] = tested on: Klebsiella pneumoniae; assay: Antibacterial activity against Klebsiella pneumoniae SR200263 assessed as reduction in bacterial growth by measuring minimum […] concentration incubated for 16 to 20 hrs by CLSI based two-fold serial dilution method; conditions: time 16-20 hrs
[28] = tested on: Klebsiella pneumoniae; assay: Antibacterial activity against Klebsiella pneumoniae SR200487 assessed as reduction in bacterial growth by measuring minimum […] concentration incubated for 16 to 20 hrs by CLSI based two-fold serial dilution method; conditions: time 16-20 hrs
[29] = tested on: Klebsiella pneumoniae; assay: Antibacterial activity against Klebsiella pneumoniae ATCC BAA1705 assessed as reduction in bacterial growth by measuring minimum potentiating concentration incubated for 16 to 20 hrs by CLSI based two-fold serial dilution method; conditions: time 16-20 hrs

## NC(=O)[C@@H]1CC[C@@H]2CN1C(=O)N2OS(=O)(=O)O [AVIBACTAM]
[1]
  IC50: 72 nM
[2]
  IC50: 59 nM
[3]
  IC50: 5700 nM
[4]
  MPC: 0.125 µg/mL
[5]
  MPC: 0.5 µg/mL
[6]
  MPC: 1 µg/mL
[7]
  MIC: 32 µg/mL (≈ 121 µM)
[8]
  MIC: > 32 µg/mL
[9]
  MIC: > 32 µg/mL
[10]
  MIC: > 32 µg/mL
[11]
  MPC: 16 µg/mL
[12]
  MPC: 2 µg/mL
[13]
  MPC: 2 µg/mL
[14]
  MIC: 32 µg/mL (≈ 121 µM)
[15]
  MIC: 16 µg/mL (≈ 60.3 µM)
[16]
  MIC: 16 µg/mL (≈ 60.3 µM)
[17]
  MIC: 32 µg/mL (≈ 121 µM)
[18]
  MIC: > 32 µg/mL
[19]
  MIC: > 32 µg/mL
[20]
  MIC: 32 µg/mL (≈ 121 µM)
[21]
  MIC: 32 µg/mL (≈ 121 µM)
[22]
  MIC: > 32 µg/mL
[23]
  MPC: 4 µg/mL
[24]
  MPC: 8 µg/mL
[25]
  MPC: 0.5 µg/mL
[26]
  MPC: 8 µg/mL
[27]
  MPC: 0.063 µg/mL
[28]
  MPC: 4 µg/mL
[29]
  MPC: 0.125 µg/mL
